From ChEMBL document CHEMBL1123566, “Synthesis and cardiac electrophysiological activity of 2- and 3-[(substituted phenyl)alkyl]quinuclidines. Structure-activity relationships” (1987)

Tests used:
Canis familiaris [1] = experiment: Heart rate was determined by intraduodenal administration of two dosages of 10 mg/kg of (high dose) compound in anesthetized dogs. Value was reported for experiment 3; format: functional, Canis lupus familiaris
Method in brief: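 Anesthetized dogs given the compound intraduodenally, generally as two doses with the second a cumulative total (low/high). FRP and CT measured at 15, 30 and 45 min after dosing. HR and BP taken during nonpacing intervals. Values are percent change from control per animal. Activity criterion is FRP or CT prolonged ≥12%. Vehicle: 5% dextrose in water/tragacanth.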

Canis familiaris [2] = experiment: Mean arterial blood pressure was determined by intraduodenal administration of two dosages of 10 mg/kg of (high dose) compound in anesthetized dogs. Value was reported for experiment 3; format: functional, Canis lupus familiaris
Method in brief: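 Anesthetized dogs, usually given two intraduodenal doses, with the second dose cumulative (low/high). Left ventricular FRP and CT were determined at 15, 30 and 45 min after dosing. HR and BP were measured during nonpacing intervals. Values are % change from control at low/high dose, for individual animals. The vehicle-stability set used 5% dextrose in water/tragacanth (n = 8).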

Molecule `CCCCCCC[N+](CC)(CC)CCCCc1ccc(Cl)cc1.O=P([O-])(O)O` [CLOFILIUM PHOSPHATE] has an HR (Canis familiaris [1]) of -11% and a Mean blood pressure (Canis familiaris [2]) of 4%.
